Reference: ChEMBL document CHEMBL4261620, “Design, synthesis, and biological evaluation of 4-chloro-2H-thiochromenes featuring nitrogen-containing side chains as potent antifungal agents” (Bioorg Med Chem Lett, 2018)
≈ marks a conversion by molar mass, not a printed value.

Legend:
Assay type in all cases: functional
Cryptococcus neoformans = assay: Antifungal activity against Cryptococcus neoformans cgmcc 2.3161 after 2 to 7 days by broth microdilution method
Outline: (§1)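 Broth microdilution in 96-well plates per NCCLS. Compounds and fluconazole reference dissolved in DMSO, serially diluted in growth medium, then inoculum suspension added, final concentrations 128 to 0.25 µg/mL (twofold series). Incubated at 32°C. MIC read visually after 2-7 d.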

Candida tropicalis = assay: Antifungal activity against Candida tropicalis cgmcc 2.3739 after 2 to 7 days by broth microdilution method; outline: as §1
Aspergillus fumigatus = assay: Antifungal activity against Aspergillus fumigatus cgmcc 3.7795 after 2 to 7 days by broth microdilution method; outline: as §1
Candida albicans [1] = assay: Antifungal activity against Candida albicans cpcc 400616 after 2 to 7 days by broth microdilution method; outline: as §1
Candida albicans [2] = assay: Antifungal activity against fluconazole-sensitive Candida albicans ATCC SC5314 after 2 to 7 days by broth microdilution method; outline: as §1
Candida albicans [3] = assay: Antifungal activity against fluconazole-resistant Candida albicans 103 after 2 to 7 days by broth microdilution method
Outline: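 Broth microdilution per NCCLS. Compounds dissolved in DMSO, serially diluted in growth medium, then inoculum suspension added to give final concentrations of 128 to 0.25 µg/mL (twofold steps). Plates incubated at 32°C. MIC read by visual observation after 2-7 d. Fluconazole served as reference drug.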

## O=C1CCSc2ccc(Cl)cc21
Cryptococcus neoformans
  MIC: 32 µg/mL (≈ 161 µM)
Candida tropicalis
  MIC: 8 µg/mL (≈ 40.3 µM)
Aspergillus fumigatus
  MIC: > 128 µg/mL
Candida albicans [1]
  MIC: 16 µg/mL (≈ 80.5 µM)
Candida albicans [2]
  MIC: 4 µg/mL (≈ 20.1 µM)
Candida albicans [3]
  MIC: 16 µg/mL (≈ 80.5 µM)

## Fc1ccc2c(c1)C(Cl)=C(Cn1cncn1)CS2
Cryptococcus neoformans
  MIC: 64 µg/mL (≈ 227 µM)
Candida tropicalis
  MIC: 8 µg/mL (≈ 28.4 µM)
Aspergillus fumigatus
  MIC: > 128 µg/mL
Candida albicans [1]
  MIC: 16 µg/mL (≈ 56.8 µM)
Candida albicans [2]
  MIC: 4 µg/mL (≈ 14.2 µM)
Candida albicans [3]
  MIC: 32 µg/mL (≈ 114 µM)

## ClC1=C(CN2CCCC2)CSc2ccc(Br)cc21
Cryptococcus neoformans
  MIC: 8 µg/mL (≈ 23.2 µM)
Candida tropicalis
  MIC: 128 µg/mL (≈ 371 µM)
Aspergillus fumigatus
  MIC: > 128 µg/mL
Candida albicans [1]
  MIC: 16 µg/mL (≈ 46.4 µM)
Candida albicans [2]
  MIC: 8 µg/mL (≈ 23.2 µM)
Candida albicans [3]
  MIC: 64 µg/mL (≈ 186 µM)

## ClC1=C(Cn2ccnc2)CSc2ccc(Cl)cc21
Cryptococcus neoformans
  MIC: 8 µg/mL (≈ 26.9 µM)
Candida tropicalis
  MIC: 64 µg/mL (≈ 215 µM)
Aspergillus fumigatus
  MIC: 64 µg/mL (≈ 215 µM)
Candida albicans [1]
  MIC: 32 µg/mL (≈ 108 µM)
Candida albicans [2]
  MIC: 16 µg/mL (≈ 53.8 µM)
Candida albicans [3]
  MIC: 64 µg/mL (≈ 215 µM)

## CCN(CC)CC1=C(Cl)c2cc(Br)ccc2SC1
Cryptococcus neoformans
  MIC: 4 µg/mL (≈ 11.5 µM)
Candida tropicalis
  MIC: 64 µg/mL (≈ 185 µM)
Aspergillus fumigatus
  MIC: > 128 µg/mL
Candida albicans [1]
  MIC: 16 µg/mL (≈ 46.1 µM)
Candida albicans [2]
  MIC: 8 µg/mL (≈ 23.1 µM)
Candida albicans [3]
  MIC: 64 µg/mL (≈ 185 µM)

## CN1CCN(CC2=C(Cl)c3cc(F)ccc3SC2)CC1
Cryptococcus neoformans
  MIC: 1 µg/mL (≈ 3.2 µM)
Candida tropicalis
  MIC: 32 µg/mL (≈ 102 µM)
Aspergillus fumigatus
  MIC: > 128 µg/mL
Candida albicans [1]
  MIC: 16 µg/mL (≈ 51.1 µM)
Candida albicans [2]
  MIC: 16 µg/mL (≈ 51.1 µM)
Candida albicans [3]
  MIC: 16 µg/mL (≈ 51.1 µM)

## O=C1CCSc2ccc(F)cc21
Cryptococcus neoformans
  MIC: 64 µg/mL (≈ 351 µM)
Candida tropicalis
  MIC: 16 µg/mL (≈ 87.8 µM)
Aspergillus fumigatus
  MIC: 64 µg/mL (≈ 351 µM)
Candida albicans [1]
  MIC: 32 µg/mL (≈ 176 µM)
Candida albicans [2]
  MIC: 8 µg/mL (≈ 43.9 µM)
Candida albicans [3]
  MIC: 64 µg/mL (≈ 351 µM)

## CN1CCN(CC2=C(Cl)c3cc(Br)ccc3SC2)CC1
Cryptococcus neoformans
  MIC: 8 µg/mL (≈ 21.4 µM)
Candida tropicalis
  MIC: 16 µg/mL (≈ 42.8 µM)
Aspergillus fumigatus
  MIC: > 128 µg/mL
Candida albicans [1]
  MIC: 16 µg/mL (≈ 42.8 µM)
Candida albicans [2]
  MIC: 8 µg/mL (≈ 21.4 µM)
Candida albicans [3]
  MIC: 64 µg/mL (≈ 171 µM)

## CC(C)NCC1=C(Cl)c2cc(Cl)ccc2SC1
Cryptococcus neoformans
  MIC: 0.5 µg/mL (≈ 1.73 µM)
Candida tropicalis
  MIC: 32 µg/mL (≈ 111 µM)
Aspergillus fumigatus
  MIC: 64 µg/mL (≈ 222 µM)
Candida albicans [1]
  MIC: 32 µg/mL (≈ 111 µM)
Candida albicans [2]
  MIC: 16 µg/mL (≈ 55.5 µM)
Candida albicans [3]
  MIC: 32 µg/mL (≈ 111 µM)

## Fc1ccc2c(c1)C(Cl)=C(CN1CCCCC1)CS2
Cryptococcus neoformans
  MIC: 2 µg/mL (≈ 6.72 µM)
Candida tropicalis
  MIC: 16 µg/mL (≈ 53.7 µM)
Aspergillus fumigatus
  MIC: > 128 µg/mL
Candida albicans [1]
  MIC: 2 µg/mL (≈ 6.72 µM)
Candida albicans [2]
  MIC: 8 µg/mL (≈ 26.9 µM)
Candida albicans [3]
  MIC: 16 µg/mL (≈ 53.7 µM)

## CC(C)N(CC1=C(Cl)c2cc(F)ccc2SC1)C(C)C
Cryptococcus neoformans
  MIC: 4 µg/mL (≈ 12.7 µM)
Candida tropicalis
  MIC: 2 µg/mL (≈ 6.37 µM)
Aspergillus fumigatus
  MIC: > 128 µg/mL
Candida albicans [1]
  MIC: 4 µg/mL (≈ 12.7 µM)
Candida albicans [2]
  MIC: 4 µg/mL (≈ 12.7 µM)
Candida albicans [3]
  MIC: 64 µg/mL (≈ 204 µM)

## ClC1=C(Cn2cncn2)CSc2ccc(Br)cc21
Cryptococcus neoformans
  MIC: 8 µg/mL (≈ 23.3 µM)
Candida tropicalis
  MIC: > 128 µg/mL
Aspergillus fumigatus
  MIC: > 128 µg/mL
Candida albicans [1]
  MIC: > 128 µg/mL
Candida albicans [2]
  MIC: 64 µg/mL (≈ 187 µM)
Candida albicans [3]
  MIC: > 128 µg/mL

## Cc1ccc2c(c1)C(Cl)=C(CN1CCN(C)CC1)CS2
Cryptococcus neoformans
  MIC: 32 µg/mL (≈ 104 µM)
Candida tropicalis
  MIC: 8 µg/mL (≈ 25.9 µM)
Aspergillus fumigatus
  MIC: > 128 µg/mL
Candida albicans [1]
  MIC: 32 µg/mL (≈ 104 µM)
Candida albicans [2]
  MIC: 8 µg/mL (≈ 25.9 µM)
Candida albicans [3]
  MIC: 64 µg/mL (≈ 207 µM)

## ClC1=C(CN2CCCCC2)CSc2ccc(Br)cc21
Cryptococcus neoformans
  MIC: 4 µg/mL (≈ 11.2 µM)
Candida tropicalis
  MIC: 128 µg/mL (≈ 357 µM)
Aspergillus fumigatus
  MIC: > 128 µg/mL
Candida albicans [1]
  MIC: 32 µg/mL (≈ 89.2 µM)
Candida albicans [2]
  MIC: 8 µg/mL (≈ 22.3 µM)
Candida albicans [3]
  MIC: 64 µg/mL (≈ 178 µM)

## Fc1ccc2c(c1)C(Cl)=C(CN1CCCC1)CS2
Cryptococcus neoformans
  MIC: 4 µg/mL (≈ 14.1 µM)
Candida tropicalis
  MIC: 16 µg/mL (≈ 56.4 µM)
Aspergillus fumigatus
  MIC: > 128 µg/mL
Candida albicans [1]
  MIC: 8 µg/mL (≈ 28.2 µM)
Candida albicans [2]
  MIC: 8 µg/mL (≈ 28.2 µM)
Candida albicans [3]
  MIC: 64 µg/mL (≈ 226 µM)

## Fc1ccc2c(c1)C(Cl)=C(Cn1ccnc1)CS2
Cryptococcus neoformans
  MIC: 32 µg/mL (≈ 114 µM)
Candida tropicalis
  MIC: 8 µg/mL (≈ 28.5 µM)
Aspergillus fumigatus
  MIC: > 128 µg/mL
Candida albicans [1]
  MIC: 16 µg/mL (≈ 57 µM)
Candida albicans [2]
  MIC: 4 µg/mL (≈ 14.2 µM)
Candida albicans [3]
  MIC: 64 µg/mL (≈ 228 µM)

## CC(C)NCC1=C(Cl)c2cc(Br)ccc2SC1
Cryptococcus neoformans
  MIC: 4 µg/mL (≈ 12 µM)
Candida tropicalis
  MIC: > 128 µg/mL
Aspergillus fumigatus
  MIC: > 128 µg/mL
Candida albicans [1]
  MIC: 8 µg/mL (≈ 24 µM)
Candida albicans [2]
  MIC: 4 µg/mL (≈ 12 µM)
Candida albicans [3]
  MIC: 16 µg/mL (≈ 48.1 µM)

## CCN(CC)CC1=C(Cl)c2cc(C)ccc2SC1
Cryptococcus neoformans
  MIC: 8 µg/mL (≈ 28.4 µM)
Candida tropicalis
  MIC: 64 µg/mL (≈ 227 µM)
Aspergillus fumigatus
  MIC: > 128 µg/mL
Candida albicans [1]
  MIC: 32 µg/mL (≈ 114 µM)
Candida albicans [2]
  MIC: 32 µg/mL (≈ 114 µM)
Candida albicans [3]
  MIC: 64 µg/mL (≈ 227 µM)

## CC(C)N(CC1=C(Cl)c2cc(Cl)ccc2SC1)C(C)C
Cryptococcus neoformans
  MIC: 64 µg/mL (≈ 194 µM)
Candida tropicalis
  MIC: 64 µg/mL (≈ 194 µM)
Aspergillus fumigatus
  MIC: > 128 µg/mL
Candida albicans [1]
  MIC: 4 µg/mL (≈ 12.1 µM)
Candida albicans [2]
  MIC: 4 µg/mL (≈ 12.1 µM)
Candida albicans [3]
  MIC: 64 µg/mL (≈ 194 µM)

## ClC1=C(CN2CCCC2)CSc2ccc(Cl)cc21
Cryptococcus neoformans
  MIC: 4 µg/mL (≈ 13.3 µM)
Candida tropicalis
  MIC: 4 µg/mL (≈ 13.3 µM)
Aspergillus fumigatus
  MIC: > 128 µg/mL
Candida albicans [1]
  MIC: 32 µg/mL (≈ 107 µM)
Candida albicans [2]
  MIC: 1 µg/mL (≈ 3.33 µM)
Candida albicans [3]
  MIC: > 128 µg/mL

## CCN(CC)CC1=C(Cl)c2cc(F)ccc2SC1
Cryptococcus neoformans
  MIC: 2 µg/mL (≈ 7 µM)
Candida tropicalis
  MIC: 2 µg/mL (≈ 7 µM)
Aspergillus fumigatus
  MIC: > 128 µg/mL
Candida albicans [1]
  MIC: 8 µg/mL (≈ 28 µM)
Candida albicans [2]
  MIC: 8 µg/mL (≈ 28 µM)
Candida albicans [3]
  MIC: 64 µg/mL (≈ 224 µM)

## Cc1ccc2c(c1)C(Cl)=C(CN1CCCCC1)CS2
Cryptococcus neoformans
  MIC: 16 µg/mL (≈ 54.4 µM)
Candida tropicalis
  MIC: 64 µg/mL (≈ 218 µM)
Aspergillus fumigatus
  MIC: > 128 µg/mL
Candida albicans [1]
  MIC: 32 µg/mL (≈ 109 µM)
Candida albicans [2]
  MIC: 16 µg/mL (≈ 54.4 µM)
Candida albicans [3]
  MIC: 128 µg/mL (≈ 436 µM)

## CC(C)NCC1=C(Cl)c2cc(F)ccc2SC1
Cryptococcus neoformans
  MIC: 4 µg/mL (≈ 14.7 µM)
Candida tropicalis
  MIC: 2 µg/mL (≈ 7.36 µM)
Aspergillus fumigatus
  MIC: 64 µg/mL (≈ 235 µM)
Candida albicans [1]
  MIC: 8 µg/mL (≈ 29.4 µM)
Candida albicans [2]
  MIC: 2 µg/mL (≈ 7.36 µM)
Candida albicans [3]
  MIC: 64 µg/mL (≈ 235 µM)

## ClC1=C(Cn2ccnc2)CSc2ccc(Br)cc21
Cryptococcus neoformans
  MIC: 8 µg/mL (≈ 23.4 µM)
Candida tropicalis
  MIC: > 128 µg/mL
Aspergillus fumigatus
  MIC: > 128 µg/mL
Candida albicans [1]
  MIC: 64 µg/mL (≈ 187 µM)
Candida albicans [2]
  MIC: 16 µg/mL (≈ 46.8 µM)
Candida albicans [3]
  MIC: > 128 µg/mL

## ClC1=C(Cn2cncn2)CSc2ccc(Cl)cc21
Cryptococcus neoformans
  MIC: 4 µg/mL (≈ 13.4 µM)
Candida tropicalis
  MIC: 32 µg/mL (≈ 107 µM)
Aspergillus fumigatus
  MIC: > 128 µg/mL
Candida albicans [1]
  MIC: 16 µg/mL (≈ 53.7 µM)
Candida albicans [2]
  MIC: 8 µg/mL (≈ 26.8 µM)
Candida albicans [3]
  MIC: 32 µg/mL (≈ 107 µM)

## CN1CCN(CC2=C(Cl)c3cc(Cl)ccc3SC2)CC1
Cryptococcus neoformans
  MIC: 4 µg/mL (≈ 12.1 µM)
Candida tropicalis
  MIC: 64 µg/mL (≈ 194 µM)
Aspergillus fumigatus
  MIC: > 128 µg/mL
Candida albicans [1]
  MIC: 32 µg/mL (≈ 97.2 µM)
Candida albicans [2]
  MIC: 16 µg/mL (≈ 48.6 µM)
Candida albicans [3]
  MIC: 64 µg/mL (≈ 194 µM)

## O=C1CCSc2ccc(Br)cc21
Cryptococcus neoformans
  MIC: 64 µg/mL (≈ 263 µM)
Candida tropicalis
  MIC: 16 µg/mL (≈ 65.8 µM)
Aspergillus fumigatus
  MIC: > 128 µg/mL
Candida albicans [1]
  MIC: 32 µg/mL (≈ 132 µM)
Candida albicans [2]
  MIC: 8 µg/mL (≈ 32.9 µM)
Candida albicans [3]
  MIC: 64 µg/mL (≈ 263 µM)
